One data set deals with Cytochrome P450 2C9 (Homo sapiens, UniProt P11712). Put plainly: Drug metabolism assessed as human CYP2C9-mediated formation of 12-OHNVP at 10 uM pre-incubated for 30 mins followed by addition of NADPH regenerating reagents by uHPLC-MS analysis. It is filed as ADME. The following applies: recombinant enzyme. Summed up:
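Insect-cell microsomes with single cDNA-expressed human P450 (100 nM) in 0.1 M potassium phosphate; 10 μM substrate prewarmed 5 min at 37 °C with NADPH-regenerating system, reaction started by adding microsomes; 30 min at 37 °C, 0.1% DMSO. Stopped, dried, reconstituted in methanol; triple-quadrupole SRM (12-OH 283.1→223.0, 2-OH 283.1→160.9, 3-OH 283.1→241.9), peak height; three replicates, mean ± SD.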

Data set [1] relates to Hepatocyte. Put plainly: Induction of change in KARS protein expression in human primary hepatocytes at 10 uM incubated for 48 hrs by relative-quantitation label-free proteomics analysis relative to NVP. It is filed as cell-based. Summed up:
(§1)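 Cryoplateable pooled human hepatocytes (10 mixed-sex donors per pool; three pools), adhered overnight, then given fresh medium containing compound (10 μM), NVP (10 μM) or vehicle (0.1% DMSO) for 48 h. Lysate reduced (DTT) and alkylated (iodoacetamide), acetone-precipitated and digested with trypsin. Label-free Top10 nanoLC-MS with precursor ion area quantitation; unpaired t test P values, Cohen's d effect size.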

The test system of data set [2] is Hepatocyte. Put plainly: Induction of change in PTP4A1 protein expression in human primary hepatocytes at 10 uM incubated for 48 hrs by relative-quantitation label-free proteomics analysis relative to NVP. The format is cell-based. A digest of the protocol:
as §1

This note sets out measurements from ChEMBL document CHEMBL4613248, “Twelfth-Position Deuteration of Nevirapine Reduces 12-Hydroxy-Nevirapine Formation and Nevirapine-Induced Hepatocyte Death” (J Med Chem, 2020).

Sequence of Cytochrome P450 2C9 (P11712 whole entry): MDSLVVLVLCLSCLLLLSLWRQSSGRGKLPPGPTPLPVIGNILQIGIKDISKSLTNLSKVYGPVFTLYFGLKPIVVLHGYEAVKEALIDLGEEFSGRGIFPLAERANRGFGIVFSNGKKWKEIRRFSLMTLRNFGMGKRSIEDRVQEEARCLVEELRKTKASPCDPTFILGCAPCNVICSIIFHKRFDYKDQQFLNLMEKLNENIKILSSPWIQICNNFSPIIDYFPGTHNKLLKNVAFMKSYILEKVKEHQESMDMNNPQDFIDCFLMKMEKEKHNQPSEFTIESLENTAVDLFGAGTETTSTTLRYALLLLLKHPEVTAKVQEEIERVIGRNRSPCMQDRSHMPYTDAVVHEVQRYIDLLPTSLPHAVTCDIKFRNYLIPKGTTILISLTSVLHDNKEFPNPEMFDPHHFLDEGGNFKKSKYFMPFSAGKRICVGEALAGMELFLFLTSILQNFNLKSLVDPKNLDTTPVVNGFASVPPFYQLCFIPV

As for `[2H]C([2H])([2H])c1ccnc2c1NC(=O)c1cccnc1N2C1CC1`, the Drug metabolism result at Cytochrome P450 2C9 is recorded as “Metabolite_Detected”. The “fold change (FC)” value was -1.42 in the data set with Hepatocyte [1] and -2.42 in the data set on Hepatocyte [2].
